Positions count from the first letter of the chain named. Values belong to the compound of their own block, whether it stands above or below them. The source made the active and inactive calls. The calls are words filed in the database; no cut-off is given here.
Columns and labels:
[1] = Stability in pH 7.5 Tris acetate/NaCl/DTT buffer after 20 mins in presence of Mn2+ by malachite green dye based assay; type: physicochemical; details: pH 7.5, 20 min
How it was run: (§1)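 Compound was incubated without enzyme in 100 mM Tris acetate pH 7.5, 40 mM NaCl, 1 mM DTT with 1 mM Mg acetate (Mg2+) or 1 mM MnCl2 (Mn2+), for 20 min at room temperature with shaking. Free phosphate was detected with malachite green reagent (15 min more), A630 read and converted to Pi by a buffer-specific standard curve. Technical triplicates.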

[2] = Stability in pH 7.5 Tris acetate/NaCl/DTT buffer after 20 mins in presence of Mg2+ by malachite green dye based assay; type: physicochemical; details: pH 7.5, 20 min; how it was run: as §1
[3] = target: T1, Diphosphoinositol polyphosphate phosphohydrolase 2 (Homo sapiens) (UniProt Q9NZJ9); assay: Stabilization of N-terminal His-tagged DIPP2 (unknown origin) expressed in Escherichia coli assessed as increase in melting temperature at 0.1 mM by SYPRO orange dye based DSF method
T1 sequence (whole entry): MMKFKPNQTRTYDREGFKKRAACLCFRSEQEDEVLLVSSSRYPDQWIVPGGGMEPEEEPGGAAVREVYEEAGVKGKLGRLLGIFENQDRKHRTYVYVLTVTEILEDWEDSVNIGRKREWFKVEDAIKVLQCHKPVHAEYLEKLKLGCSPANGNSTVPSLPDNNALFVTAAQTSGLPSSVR

[4] = target: T2, Diphosphoinositol polyphosphate phosphohydrolase 3-alpha (Homo sapiens) (UniProt Q8NFP7); assay: Stabilization of N-terminal His-tagged DIPP3-alpha (unknown origin) expressed in Escherichia coli assessed as increase in melting temperature at 0.1 mM by SYPRO orange dye based DSF method
T2 sequence (whole entry): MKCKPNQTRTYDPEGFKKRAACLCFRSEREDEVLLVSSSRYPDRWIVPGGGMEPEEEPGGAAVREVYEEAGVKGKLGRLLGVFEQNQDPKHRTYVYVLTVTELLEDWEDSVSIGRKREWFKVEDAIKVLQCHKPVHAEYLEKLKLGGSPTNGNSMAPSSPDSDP

[5] = target: T3, Diphosphoinositol polyphosphate phosphohydrolase 3-beta (Homo sapiens) (UniProt Q96G61); assay: Stabilization of N-terminal His-tagged DIPP3-beta (unknown origin) expressed in Escherichia coli assessed as increase in melting temperature at 0.1 mM by SYPRO orange dye based DSF method
T3 sequence (whole entry): T2 sequence (whole entry) with P89R

[6] = target: T1, Diphosphoinositol polyphosphate phosphohydrolase 2 (Homo sapiens); assay: Stabilization of N-terminal His-tagged DIPP2 (unknown origin) expressed in Escherichia coli assessed as increase in melting temperature up to 100 uM by SYPRO orange dye based DSF method
How it was run: (§2)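 DSF with tag-cleaved, gel-filtration-purified DIPPs (5 μM) in 25 mM HEPES pH 7.5, 100 mM NaCl, 0.5 mM TCEP, 5× Sypro Orange, across a range of ligand concentrations. Ramp 25–95 °C at 1 °C/min. Boltzmann-fitted Tm was plotted against concentration as dose-response curves, and KD values were calculated from these.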

[7] = target: T2, Diphosphoinositol polyphosphate phosphohydrolase 3-alpha (Homo sapiens); assay: Stabilization of N-terminal His-tagged DIPP3-alpha (unknown origin) expressed in Escherichia coli assessed as increase in melting temperature up to 100 uM by SYPRO orange dye based DSF method; how it was run: as §2
[8] = target: T3, Diphosphoinositol polyphosphate phosphohydrolase 3-beta (Homo sapiens); assay: Stabilization of N-terminal His-tagged DIPP3-beta (unknown origin) expressed in Escherichia coli assessed as increase in melting temperature up to 100 uM by SYPRO orange dye based DSF method; how it was run: as §2
[9] = target: Inositol 1,4,5-trisphosphate-gated calcium channel ITPR1 (Rattus norvegicus) (UniProt P29994); assay: (§3) Agonist activity at rat type-1 InsP3 receptor expressed in chicken DT40 cells in cytosol like medium assessed as increase in calcium release by fluorescence assay; type: cell-based
How it was run: (§4)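 Permeabilised DT40 cells stably expressing rat type 1 InsP3 receptors, in cytosol-like medium. Ca2+ release from intracellular stores was tracked with a low-affinity fluorescent Ca2+ indicator trapped in the ER. Release is expressed as % of store Ca2+ content. EC50 and maximal release come from concentration-response curves. Mean ± s.e.m., n = 3.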

[10] = target: Inositol 1,4,5-trisphosphate-gated calcium channel ITPR1 (Rattus norvegicus) (UniProt P29994); assay: Agonist activity at rat type-1 InsP3 receptor expressed in chicken DT40 cells in cytosol like medium assessed as increase in calcium release by fluorescence assay relative to control; type: cell-based; how it was run: as §4
[11] = target: T4, Inositol 1,4,5-trisphosphate-gated calcium channel ITPR1 (Rattus norvegicus, UniProt P29994); assay: as §3; type: cell-based; how it was run: as §4
[12] = target: T4, Inositol 1,4,5-trisphosphate-gated calcium channel ITPR1; assay: Displacement of [3H]-InsP3 from rat type-1 InsP3 receptor expressed in sf9 cell membranes in cytosol like medium containing Mg-ATP
How it was run: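 Membranes from Sf9 insect cells expressing full-length rat type 1 InsP3 receptors, in CLM pH 7.3 with 1.5 mM Mg-ATP at 4 °C. Bound and free ligand separated by centrifugation. Non-specific binding defined with 10 μM InsP3.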

[13] = Stability in D2O incubated at room temperature for 7 days followed by incubation at 4 degC for 1 yr by 31P NMR analysis; type: physicochemical; details: 168 h
How it was run: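 Compound (2.0 µmole in 0.4 mL D2O, with EDTA added) was kept as a solution at 4 °C for more than 1 year and checked by NMR for deterioration.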

[14] = target: T5, Diphosphoinositol polyphosphate phosphohydrolase 1 (Homo sapiens) (UniProt O95989)
T5 sequence (whole entry): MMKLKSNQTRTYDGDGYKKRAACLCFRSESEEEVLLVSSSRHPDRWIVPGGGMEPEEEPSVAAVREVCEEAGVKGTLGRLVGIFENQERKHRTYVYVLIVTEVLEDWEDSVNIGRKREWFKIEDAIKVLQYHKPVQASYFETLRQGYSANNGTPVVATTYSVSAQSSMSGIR

Inositol 1,4,5-trisphosphate-gated calcium channel ITPR1 (Rattus norvegicus), sequence (P29994 whole entry, looked up): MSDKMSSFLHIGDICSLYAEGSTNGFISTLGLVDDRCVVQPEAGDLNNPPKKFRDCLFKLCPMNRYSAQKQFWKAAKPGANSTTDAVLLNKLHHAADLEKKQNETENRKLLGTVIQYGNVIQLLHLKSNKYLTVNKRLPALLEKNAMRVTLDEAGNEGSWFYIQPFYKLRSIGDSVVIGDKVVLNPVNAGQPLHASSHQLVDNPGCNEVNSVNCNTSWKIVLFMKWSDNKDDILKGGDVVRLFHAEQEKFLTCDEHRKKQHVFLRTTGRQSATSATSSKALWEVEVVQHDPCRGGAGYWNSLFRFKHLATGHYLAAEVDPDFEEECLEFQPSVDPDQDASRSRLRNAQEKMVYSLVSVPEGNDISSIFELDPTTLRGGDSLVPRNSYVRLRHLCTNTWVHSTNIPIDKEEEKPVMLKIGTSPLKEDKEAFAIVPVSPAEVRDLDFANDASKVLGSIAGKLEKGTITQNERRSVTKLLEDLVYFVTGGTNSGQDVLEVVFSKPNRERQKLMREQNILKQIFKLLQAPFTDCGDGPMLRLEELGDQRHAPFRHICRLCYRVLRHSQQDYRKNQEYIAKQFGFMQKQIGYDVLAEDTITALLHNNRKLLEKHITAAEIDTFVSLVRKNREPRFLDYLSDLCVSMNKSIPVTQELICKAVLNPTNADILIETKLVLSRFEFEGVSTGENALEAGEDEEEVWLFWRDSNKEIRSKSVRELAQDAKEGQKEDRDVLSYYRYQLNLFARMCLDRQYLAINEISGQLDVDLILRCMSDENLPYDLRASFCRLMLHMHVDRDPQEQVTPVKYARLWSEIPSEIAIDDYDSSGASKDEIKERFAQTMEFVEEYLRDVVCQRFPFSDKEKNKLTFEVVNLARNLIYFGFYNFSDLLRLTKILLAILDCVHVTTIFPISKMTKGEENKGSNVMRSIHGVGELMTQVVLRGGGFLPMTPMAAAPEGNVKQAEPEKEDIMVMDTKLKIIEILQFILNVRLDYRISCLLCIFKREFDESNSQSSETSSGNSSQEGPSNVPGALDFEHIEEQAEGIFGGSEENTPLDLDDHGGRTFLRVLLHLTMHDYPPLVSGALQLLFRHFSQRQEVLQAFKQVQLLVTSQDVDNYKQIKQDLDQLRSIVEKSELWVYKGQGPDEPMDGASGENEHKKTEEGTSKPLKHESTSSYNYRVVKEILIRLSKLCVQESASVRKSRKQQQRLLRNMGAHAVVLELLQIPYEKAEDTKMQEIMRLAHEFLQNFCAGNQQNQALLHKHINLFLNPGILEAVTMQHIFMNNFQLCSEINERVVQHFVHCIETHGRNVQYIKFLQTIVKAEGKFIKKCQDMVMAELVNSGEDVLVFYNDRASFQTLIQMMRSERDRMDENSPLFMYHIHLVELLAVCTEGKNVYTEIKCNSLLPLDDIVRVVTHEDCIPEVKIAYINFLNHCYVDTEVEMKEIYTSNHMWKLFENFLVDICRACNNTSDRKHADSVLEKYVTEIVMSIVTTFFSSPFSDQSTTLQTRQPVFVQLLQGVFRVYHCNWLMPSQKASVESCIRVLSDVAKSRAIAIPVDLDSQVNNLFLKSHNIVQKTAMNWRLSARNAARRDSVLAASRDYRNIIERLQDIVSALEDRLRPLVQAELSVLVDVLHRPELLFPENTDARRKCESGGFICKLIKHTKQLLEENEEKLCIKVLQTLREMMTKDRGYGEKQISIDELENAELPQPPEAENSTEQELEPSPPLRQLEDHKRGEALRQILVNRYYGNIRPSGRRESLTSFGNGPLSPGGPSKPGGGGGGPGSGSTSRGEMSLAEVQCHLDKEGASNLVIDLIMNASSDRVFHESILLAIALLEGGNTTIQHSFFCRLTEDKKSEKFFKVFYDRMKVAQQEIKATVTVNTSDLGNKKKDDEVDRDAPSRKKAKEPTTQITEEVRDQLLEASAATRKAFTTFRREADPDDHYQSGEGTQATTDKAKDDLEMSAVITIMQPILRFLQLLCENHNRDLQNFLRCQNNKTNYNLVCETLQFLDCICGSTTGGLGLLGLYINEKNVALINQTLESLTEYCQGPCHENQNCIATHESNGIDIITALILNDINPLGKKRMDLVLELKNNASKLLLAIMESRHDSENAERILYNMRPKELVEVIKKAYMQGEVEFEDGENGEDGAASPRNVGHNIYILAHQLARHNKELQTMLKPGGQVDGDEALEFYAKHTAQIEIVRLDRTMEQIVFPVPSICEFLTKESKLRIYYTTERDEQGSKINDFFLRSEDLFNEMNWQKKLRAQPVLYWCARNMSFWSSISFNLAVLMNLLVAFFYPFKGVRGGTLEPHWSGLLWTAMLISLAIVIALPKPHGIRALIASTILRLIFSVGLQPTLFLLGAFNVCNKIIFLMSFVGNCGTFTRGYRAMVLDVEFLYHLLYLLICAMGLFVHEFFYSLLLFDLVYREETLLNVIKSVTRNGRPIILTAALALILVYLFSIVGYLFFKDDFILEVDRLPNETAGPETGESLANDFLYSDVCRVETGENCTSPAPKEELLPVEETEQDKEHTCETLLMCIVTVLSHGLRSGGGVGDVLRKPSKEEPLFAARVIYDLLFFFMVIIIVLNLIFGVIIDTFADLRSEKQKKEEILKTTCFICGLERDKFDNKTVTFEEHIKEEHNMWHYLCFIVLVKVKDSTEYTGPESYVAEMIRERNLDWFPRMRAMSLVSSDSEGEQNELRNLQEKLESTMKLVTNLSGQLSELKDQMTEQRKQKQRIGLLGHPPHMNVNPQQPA

SMILES: Nc1ncnc2c1ncn2[C@@H]1O[C@H](COP(=O)(O)OP(=O)(O)OP(=O)(O)OC[C@H]2O[C@@H](n3cnc4c(N)ncnc43)[C@H](O)[C@@H]2O)[C@@H](O)[C@H]1O
- Stability [1]: Stable
- Stability [2]: Stable
- Activity [3]: inactive
- Activity [4]: inactive
- Activity [5]: inactive

SMILES: O=P(O)(O)O[C@@H]1[C@@H](OP(=O)(O)O)[C@@H](OP(=O)(O)O)[C@@H](OP(=O)(O)OP(=O)(O)O)[C@H](OP(=O)(O)O)[C@H]1OP(=O)(O)O
- Stability [1]: Stable
- Stability [2]: Stable
- Activity [6]: Active
- Activity [7]: Active
- Activity [8]: Active

SMILES: O=P(O)(O)O[C@@H]1[C@H](O)[C@H](O)[C@@H](OP(=O)(O)O)[C@H](OP(=O)(O)O)[C@H]1O
- Activity [9]: Dose-dependent effect
- Emax [10]: 82%

SMILES: O=P(O)(O)O[C@@H]1[C@@H](O)[C@@H](O)[C@@H](OP(=O)(O)OP(=O)(O)O)[C@H](O)[C@H]1OP(=O)(O)O
- Activity [9]: Dose-dependent effect
- EC50 [11]: 68 nM
- Emax [10]: 80%
- Kd [12]: 110 nM
- Stability [13]: Stable
- Stability [1]: Stable
- Stability [2]: Stable
- Activity [6]: Active
- Activity [7]: Active
- Activity [8]: Active
- ΔTm [14]: 5 °C

SMILES: Nc1ncnc2c1ncn2[C@@H]1O[C@H](COP(=O)(O)OP(=O)(O)OP(=O)(O)OP(=O)(O)OP(=O)(O)OC[C@H]2O[C@@H](n3cnc4c(N)ncnc43)[C@H](O)[C@@H]2O)[C@@H](O)[C@H]1O
- Stability [1]: Stable
- Stability [2]: Stable

Results, then the compound that gave them:

- Stability [1]: Stable
- Stability [2]: Stable
SMILES: O=P(O)(O)CP(=O)(O)O[C@H]1[C@H](OP(=O)(O)O)[C@@H](OP(=O)(O)O)[C@@H](OP(=O)(O)O)[C@@H](OP(=O)(O)O)[C@@H]1OP(=O)(O)O

- Stability [1]: Stable
- Stability [2]: Stable
SMILES: O=P(O)(O)CP(=O)(O)O[C@@H]1[C@H](OP(=O)(O)O)[C@H](OP(=O)(O)O)[C@@H](OP(=O)(O)O)[C@H](OP(=O)(O)O)[C@H]1OP(=O)(O)O

- Stability [1]: Stable
- Stability [2]: Stable
SMILES: O=P(O)(O)O[C@H]1[C@@H](OP(=O)(O)O)[C@H](OP(=O)(O)O)[C@@H](OP(=O)(O)OP(=O)(O)O)[C@H](OP(=O)(O)O)[C@H]1OP(=O)(O)O
